In ChEMBL document CHEMBL1828623, “Overcoming hERG activity in the discovery of a series of 4-azetidinyl-1-aryl-cyclohexanes as CCR2 antagonists” (Bioorg Med Chem Lett, 2011):

target: C-C chemokine receptor type 2 (Homo sapiens, UniProt P41597); assay: Displacement of [125I]-MCP1 from CCR2 in human THP1 cells after 2 hrs by microplate scintillation and luminescence counting; format: cell-based, THP-1
How it was run: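 They were incubated with 0.5 nM ¹²⁵I-MCP-1 and varying test compound concentrations for 2 h at 30 °C. Cold MCP-1 defined nonspecific binding. Buffer-only blanks were subtracted and values compared with vehicle.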

Chain of C-C chemokine receptor type 2 (P41597 whole entry): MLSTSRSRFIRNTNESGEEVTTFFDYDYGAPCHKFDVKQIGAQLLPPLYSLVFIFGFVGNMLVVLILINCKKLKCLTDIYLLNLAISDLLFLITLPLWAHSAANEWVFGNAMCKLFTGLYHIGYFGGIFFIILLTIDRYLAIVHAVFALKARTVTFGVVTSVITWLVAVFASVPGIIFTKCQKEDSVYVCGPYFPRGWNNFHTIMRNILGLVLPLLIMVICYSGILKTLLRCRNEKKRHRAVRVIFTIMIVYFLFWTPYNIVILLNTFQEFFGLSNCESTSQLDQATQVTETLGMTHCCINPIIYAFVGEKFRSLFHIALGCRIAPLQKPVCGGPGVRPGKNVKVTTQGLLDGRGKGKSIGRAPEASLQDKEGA

| IC50 [nM] | Structure (SMILES) |
| --- | --- |
| 190 | O=C(CNC(=O)c1cccc(C(F)(F)F)c1)NC1CN([C@H]2CC[C@](O)(c3cccnc3)CC2)C1 |
| 5 | O=C(CNC(=O)c1cccc(C(F)(F)F)c1)NC1CN([C@H]2CC[C@@H](c3ccc4c(c3)OCO4)CC2)C1 |
| 1800 | O=C(CNC(=O)c1cccc(C(F)(F)F)c1)NC1CN([C@H]2CC[C@H](c3ccc4c(c3)OCO4)CC2)C1 |
| 1000 | O=C(CNC(=O)c1cccc(C(F)(F)F)c1)NC1CN(C2CC=C(c3ccc4c(c3)OCO4)CC2)C1 (stereo not drawn) |
| > 25000 | O=C(CNC(=O)c1cccc(C(F)(F)F)c1)NC1CN(C2CCN(c3ccc4c(c3)OCO4)CC2)C1 |
| 35 | O=C(CNC(=O)c1cccc(C(F)(F)F)c1)NC1CN([C@H]2CC[C@H](c3ccccc3)CC2)C1 |
| 390 | O=C(CNC(=O)c1ccccc1)NC1CN([C@H]2CC[C@H](c3ccc4c(c3)OCO4)CC2)C1 |
| 1200 | O=C(CNC(=O)c1ccc(C(F)(F)F)cc1)NC1CN([C@H]2CC[C@H](c3ccc4c(c3)OCO4)CC2)C1 |
| 10 | COc1ccc([C@H]2CC[C@H](N3CC(NC(=O)CNC(=O)c4cccc(C(F)(F)F)c4)C3)CC2)cc1 |
| 21 | O=C(CNC(=O)c1cccc(C(F)(F)F)c1)NC1CN([C@H]2CC[C@H](c3ccc(O)cc3)CC2)C1 |
| 70 | O=C(CNC(=O)c1cccc(C(F)(F)F)c1)NC1CN([C@H]2CC[C@H](c3ccc(C(=O)O)cc3)CC2)C1 |
| 61 | O=C(CNC(=O)c1cccc(C(F)(F)F)c1)NC1CN([C@H]2CC[C@H](c3ccc(N4CCCC4)cc3)CC2)C1 |
| 27 | O=C(CNC(=O)c1cccc(C(F)(F)F)c1)NC1CN([C@H]2CC[C@H](c3ccc4[nH]cnc4c3)CC2)C1 |
| 45 | O=C(CNC(=O)c1cccc(C(F)(F)F)c1)NC1CN([C@H]2CC[C@H](c3cccnc3)CC2)C1 |
| 7 | COc1ccc([C@H]2CC[C@H](N3CC(NC(=O)CNC(=O)c4cccc(C(F)(F)F)c4)C3)CC2)cn1 |
| 32 | COc1cnccc1[C@H]1CC[C@H](N2CC(NC(=O)CNC(=O)c3cccc(C(F)(F)F)c3)C2)CC1 |
| 25 | COc1cc([C@H]2CC[C@H](N3CC(NC(=O)CNC(=O)c4cccc(C(F)(F)F)c4)C3)CC2)ccn1 |
| 13 | O=C(CNC(=O)c1cccc(C(F)(F)F)c1)NC1CN([C@H]2CC[C@H](c3ccc(O)cn3)CC2)C1 |
| 52 | O=C(CNC(=O)c1cccc(C(F)(F)F)c1)NC1CN([C@H]2CC[C@H](c3ccncc3O)CC2)C1 |
| 85 | Nc1ccc([C@H]2CC[C@H](N3CC(NC(=O)CNC(=O)c4cccc(C(F)(F)F)c4)C3)CC2)nc1 |
| 210 | O=C(CNC(=O)c1cccc(C(F)(F)F)c1)NC1CN([C@H]2CC[C@](O)(c3ccc(F)cc3)CC2)C1 |
| 410 | N#Cc1cccc([C@]2(O)CC[C@@H](N3CC(NC(=O)CNC(=O)c4cccc(C(F)(F)F)c4)C3)CC2)c1 |
| 20 | COc1ccc([C@]2(O)CC[C@@H](N3CC(NC(=O)CNC(=O)c4cccc(C(F)(F)F)c4)C3)CC2)cc1 |
| 22 | O=C(CNC(=O)c1cccc(C(F)(F)F)c1)NC1CN([C@H]2CC[C@](O)(c3ccc4c(c3)OCO4)CC2)C1 |
| 25 | O=C(CNC(=O)c1cccc(C(F)(F)F)c1)NC1CN([C@H]2CC[C@](O)(c3ccc4c(c3)OCC4)CC2)C1 |
| > 25000 | Cc1cccc(C)c1[C@]1(O)CC[C@@H](N2CC(NC(=O)CNC(=O)c3cccc(C(F)(F)F)c3)C2)CC1 |
| > 25000 | N#C[C@]1(c2ccccc2)CC[C@H](N2CC(NC(=O)CNC(=O)c3cccc(C(F)(F)F)c3)C2)CC1 |
| > 25000 | O=C(CNC(=O)c1cccc(C(F)(F)F)c1)NC1CN([C@H]2CC[C@](C(=O)O)(c3ccccc3)CC2)C1 |
| > 25000 | O=C(CNC(=O)c1cccc(C(F)(F)F)c1)NC1CN([C@H]2CC[C@](CO)(c3ccccc3)CC2)C1 |
| < 1000 | O=C(CNC(=O)c1cccc(C(F)(F)F)c1)NC1CN(C2CCC(c3c[nH]c4ccccc34)CC2)C1 (mixture of isomers) |

| Structure (SMILES) | IC50 [nM] |
| --- | --- |
| N[C@]1(c2ccccc2)CC[C@H](N2CC(NC(=O)CNC(=O)c3cccc(C(F)(F)F)c3)C2)CC1 | 240 |

target: Voltage-gated inwardly rectifying potassium channel KCNH2 (Homo sapiens, UniProt Q12809); assay: Displacement of [3H]astemizole from human ERG expressed in HEK293 cells after 1 hr
Sequence (Q12809 whole entry): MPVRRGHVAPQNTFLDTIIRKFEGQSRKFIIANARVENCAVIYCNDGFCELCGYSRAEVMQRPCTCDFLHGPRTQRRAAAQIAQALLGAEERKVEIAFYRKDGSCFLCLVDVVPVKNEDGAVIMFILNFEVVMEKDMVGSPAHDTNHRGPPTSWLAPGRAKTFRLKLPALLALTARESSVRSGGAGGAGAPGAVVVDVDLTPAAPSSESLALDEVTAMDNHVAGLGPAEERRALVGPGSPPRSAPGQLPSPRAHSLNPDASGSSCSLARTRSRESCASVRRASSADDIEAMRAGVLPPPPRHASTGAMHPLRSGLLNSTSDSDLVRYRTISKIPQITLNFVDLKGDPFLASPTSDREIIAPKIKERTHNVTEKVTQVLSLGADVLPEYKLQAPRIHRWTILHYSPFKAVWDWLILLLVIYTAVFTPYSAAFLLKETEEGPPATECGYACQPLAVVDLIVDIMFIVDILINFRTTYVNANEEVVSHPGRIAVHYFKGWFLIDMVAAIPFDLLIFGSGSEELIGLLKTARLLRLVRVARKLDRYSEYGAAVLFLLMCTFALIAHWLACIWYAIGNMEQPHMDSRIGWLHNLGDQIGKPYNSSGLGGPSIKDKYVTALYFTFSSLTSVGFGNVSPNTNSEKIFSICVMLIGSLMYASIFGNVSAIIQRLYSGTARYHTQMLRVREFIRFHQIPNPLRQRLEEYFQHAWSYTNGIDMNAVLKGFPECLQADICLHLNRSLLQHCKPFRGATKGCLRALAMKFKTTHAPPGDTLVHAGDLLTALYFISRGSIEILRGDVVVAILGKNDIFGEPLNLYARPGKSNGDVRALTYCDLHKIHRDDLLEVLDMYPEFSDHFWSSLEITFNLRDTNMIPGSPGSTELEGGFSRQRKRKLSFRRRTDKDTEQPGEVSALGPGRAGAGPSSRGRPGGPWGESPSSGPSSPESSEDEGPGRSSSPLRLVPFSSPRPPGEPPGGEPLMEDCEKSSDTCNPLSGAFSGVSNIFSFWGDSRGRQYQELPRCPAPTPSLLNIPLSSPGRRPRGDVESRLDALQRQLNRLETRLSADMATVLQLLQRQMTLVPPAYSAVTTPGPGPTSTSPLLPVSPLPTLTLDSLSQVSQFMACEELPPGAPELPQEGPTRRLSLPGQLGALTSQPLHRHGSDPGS

| Structure (SMILES) | IC50 [nM] |
| --- | --- |
| O=C(CNC(=O)c1ccc(C(F)(F)F)cc1)NC1CN([C@H]2CC[C@H](c3ccc4c(c3)OCO4)CC2)C1 | 1500 |
| O=C(CNC(=O)c1cccc(C(F)(F)F)c1)NC1CN(C2CCC(c3c[nH]c4ccccc34)CC2)C1 (mixture of isomers) | 2400 |
